Structures can show the parent of a compound that is named as a salt.
Assays:
5HT1A = target: T1, 5HT1A (Homo sapiens, UniProt P08908); assay: Calcium mobilization assay, 5-HT1A; type: cell-based
T1 sequence (P08908 1-422): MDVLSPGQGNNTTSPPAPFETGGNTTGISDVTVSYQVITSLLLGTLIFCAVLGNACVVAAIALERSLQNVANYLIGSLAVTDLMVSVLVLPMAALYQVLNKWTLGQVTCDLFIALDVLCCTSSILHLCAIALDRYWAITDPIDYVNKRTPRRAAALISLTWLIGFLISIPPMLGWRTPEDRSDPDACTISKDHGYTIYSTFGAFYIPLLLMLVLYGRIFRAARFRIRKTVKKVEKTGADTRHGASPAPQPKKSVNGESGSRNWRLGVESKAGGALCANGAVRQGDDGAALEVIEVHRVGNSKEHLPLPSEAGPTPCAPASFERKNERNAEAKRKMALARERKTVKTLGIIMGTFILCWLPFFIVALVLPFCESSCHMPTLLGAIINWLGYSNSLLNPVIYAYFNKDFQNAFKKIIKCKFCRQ
How it was run: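 CHO-Gα16 cells stably expressing human 5-HT1A, plated overnight at 25,000 cells/well in Ham's F12 with 10% FBS. Calcium 5 dye (1:40) in HBSS, 20 mM HEPES, 2.5 mM probenecid, pH 7.4, for 45 min at 37°C. Agonist mode: compound added at 10 s, fluorescence read 90 s. Antagonist mode: 15 min compound pretreatment, then EC50–EC80 5-HT. Three-parameter logistic fit.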

hTAAR1 = target: T2, hTAAR1 (Homo sapiens, UniProt Q96RJ0); assay: hTAAR1 cAMP assay; type: cell-based
T2 sequence (Q96RJ0 1-339): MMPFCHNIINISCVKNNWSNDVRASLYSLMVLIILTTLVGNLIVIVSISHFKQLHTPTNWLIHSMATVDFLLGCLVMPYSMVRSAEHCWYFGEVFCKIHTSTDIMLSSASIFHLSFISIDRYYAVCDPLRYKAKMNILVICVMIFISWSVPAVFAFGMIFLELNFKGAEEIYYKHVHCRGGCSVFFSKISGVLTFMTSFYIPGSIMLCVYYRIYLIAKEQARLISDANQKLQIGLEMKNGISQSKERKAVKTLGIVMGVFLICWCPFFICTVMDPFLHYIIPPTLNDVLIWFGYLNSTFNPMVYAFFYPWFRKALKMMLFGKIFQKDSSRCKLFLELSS

APJ (Apelin) = target: T3, APJ (Apelin) (Homo sapiens, UniProt P35414); assay: Calcium mobilization assay, APJ; type: cell-based
T3 sequence (P35414 1-380): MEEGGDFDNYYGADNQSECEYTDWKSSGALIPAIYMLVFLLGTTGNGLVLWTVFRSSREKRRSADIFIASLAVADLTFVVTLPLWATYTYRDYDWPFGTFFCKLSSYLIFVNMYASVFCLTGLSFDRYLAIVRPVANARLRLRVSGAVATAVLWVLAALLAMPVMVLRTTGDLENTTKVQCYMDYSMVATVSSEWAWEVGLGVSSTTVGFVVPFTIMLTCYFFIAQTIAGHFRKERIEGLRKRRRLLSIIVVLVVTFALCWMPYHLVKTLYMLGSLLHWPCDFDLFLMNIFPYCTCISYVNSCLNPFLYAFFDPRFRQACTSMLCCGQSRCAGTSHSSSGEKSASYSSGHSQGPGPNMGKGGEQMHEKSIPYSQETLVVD
How it was run: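 CHO-Gα16-APJ cells were plated overnight at 30,000 cells/well in DMEM/F12 with 10% FBS and loaded with Calcium 5 dye for 45 min at 37°C. Compound dilutions contained BSA/DMSO: 2.25% BSA/9% DMSO for pretreatment, 0.25% BSA/1% DMSO for treatment. Antagonist mode: 15 min pretreatment, then EC50–EC80 apelin. Fluorescence was read on FLIPR or FlexStation. EC50/IC50 came from a three-parameter logistic fit.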

delta opioid receptor = delta opioid receptor (Homo sapiens, UniProt P41143); assay: Calcium mobilization assay, delta opioid receptor; type: cell-based
Sequence of delta opioid receptor (P41143 whole entry): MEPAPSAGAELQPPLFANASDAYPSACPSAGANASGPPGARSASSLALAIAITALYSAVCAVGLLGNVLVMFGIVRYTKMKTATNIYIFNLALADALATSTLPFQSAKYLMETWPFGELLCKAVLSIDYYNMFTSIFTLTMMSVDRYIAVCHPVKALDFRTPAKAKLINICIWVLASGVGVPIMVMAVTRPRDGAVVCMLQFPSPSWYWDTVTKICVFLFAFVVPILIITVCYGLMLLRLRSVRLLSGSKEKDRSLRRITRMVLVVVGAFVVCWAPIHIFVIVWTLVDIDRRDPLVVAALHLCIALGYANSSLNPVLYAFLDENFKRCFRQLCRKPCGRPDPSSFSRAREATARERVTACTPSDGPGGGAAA

NPS receptors [1] = details: calcium mobilization; ref Zhang et al., 2008; cited from earlier work
mu opioid receptor = mu opioid receptor (Homo sapiens, UniProt P35372); assay: Calcium mobilization assay, mu opioid receptor; type: cell-based
Sequence of mu opioid receptor (P35372 whole entry): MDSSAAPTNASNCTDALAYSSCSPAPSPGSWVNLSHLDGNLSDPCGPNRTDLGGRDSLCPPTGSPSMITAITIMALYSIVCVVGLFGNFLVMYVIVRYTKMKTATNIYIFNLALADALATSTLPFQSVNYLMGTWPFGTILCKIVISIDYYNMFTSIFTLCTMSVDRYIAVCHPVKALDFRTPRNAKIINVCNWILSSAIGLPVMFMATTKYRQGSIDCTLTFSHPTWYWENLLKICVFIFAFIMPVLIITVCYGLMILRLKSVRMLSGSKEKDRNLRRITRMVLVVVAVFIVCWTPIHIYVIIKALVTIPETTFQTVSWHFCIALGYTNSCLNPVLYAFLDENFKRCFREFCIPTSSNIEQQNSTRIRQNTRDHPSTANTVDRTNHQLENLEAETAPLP

CB1 = CB1 (Homo sapiens, UniProt P21554); assay: Calcium mobilization assay, CB1; type: cell-based
Sequence of CB1 (P21554 whole entry): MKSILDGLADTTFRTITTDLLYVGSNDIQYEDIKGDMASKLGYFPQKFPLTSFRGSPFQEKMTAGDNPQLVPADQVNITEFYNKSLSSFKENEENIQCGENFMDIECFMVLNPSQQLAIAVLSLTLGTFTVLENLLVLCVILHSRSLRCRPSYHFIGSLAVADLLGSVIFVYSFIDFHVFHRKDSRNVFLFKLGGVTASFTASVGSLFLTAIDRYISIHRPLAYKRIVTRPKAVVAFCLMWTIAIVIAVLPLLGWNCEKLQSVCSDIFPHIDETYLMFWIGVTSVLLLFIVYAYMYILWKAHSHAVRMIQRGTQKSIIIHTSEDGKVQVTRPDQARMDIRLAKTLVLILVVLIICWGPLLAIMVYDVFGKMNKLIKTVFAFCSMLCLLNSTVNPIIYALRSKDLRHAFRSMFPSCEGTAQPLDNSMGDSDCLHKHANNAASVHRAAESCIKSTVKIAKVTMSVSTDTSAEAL

5HT2A = 5HT2A (Homo sapiens, UniProt P28223); assay: Calcium mobilization assay, 5-HT2A; type: cell-based
Sequence of 5HT2A (P28223 whole entry): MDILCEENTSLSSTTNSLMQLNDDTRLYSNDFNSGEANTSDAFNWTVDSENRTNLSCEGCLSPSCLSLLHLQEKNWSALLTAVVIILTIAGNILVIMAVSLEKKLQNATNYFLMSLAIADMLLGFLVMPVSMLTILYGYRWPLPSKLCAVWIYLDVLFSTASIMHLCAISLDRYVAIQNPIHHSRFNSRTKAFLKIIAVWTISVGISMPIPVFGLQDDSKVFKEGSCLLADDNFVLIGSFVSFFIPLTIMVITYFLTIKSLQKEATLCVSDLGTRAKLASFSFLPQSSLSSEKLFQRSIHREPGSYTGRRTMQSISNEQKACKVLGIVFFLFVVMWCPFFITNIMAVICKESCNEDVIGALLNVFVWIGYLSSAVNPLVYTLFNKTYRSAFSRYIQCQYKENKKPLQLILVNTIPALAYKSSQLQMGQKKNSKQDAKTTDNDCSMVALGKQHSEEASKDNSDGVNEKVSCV
How it was run: (§1)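 Stable human 5-HT2A or 5-HT2B HEK293 cells were plated overnight on PEI-coated plates at 40,000 or 35,000 cells/well in DMEM-HG, 10% FBS, 15 mM HEPES. Calcium 5 dye was loaded for 45 min at 37°C in HBSS/HEPES/probenecid, pH 7.4. Antagonist mode used 15 min compound pretreatment, then EC50–EC80 5-HT. Peak fluorescence change was fit to a three-parameter logistic.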

NPS receptors [2] = assay: In vitro calcium mobilization assay, NPS receptor antagonism; type: cell-based; details: vs 13 receptors and ion channels of Table 1
CB2 = CB2 (Homo sapiens, UniProt P34972); assay: Calcium mobilization assay, CB2; type: cell-based
Sequence of CB2 (P34972 whole entry): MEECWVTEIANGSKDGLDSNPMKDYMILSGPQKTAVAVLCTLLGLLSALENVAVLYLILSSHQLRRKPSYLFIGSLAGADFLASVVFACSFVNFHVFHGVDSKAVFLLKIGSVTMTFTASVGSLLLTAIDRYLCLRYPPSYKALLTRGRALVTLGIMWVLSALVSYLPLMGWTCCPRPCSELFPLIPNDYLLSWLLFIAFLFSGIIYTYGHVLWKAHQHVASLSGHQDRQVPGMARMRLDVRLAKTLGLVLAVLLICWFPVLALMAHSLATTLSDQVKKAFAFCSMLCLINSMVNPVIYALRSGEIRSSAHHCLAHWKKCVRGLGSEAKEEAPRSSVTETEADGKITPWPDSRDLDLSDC

5HT2B = 5HT2B (Homo sapiens, UniProt P41595); assay: Calcium mobilization assay, 5-HT2B; type: cell-based
Sequence of 5HT2B (P41595 whole entry): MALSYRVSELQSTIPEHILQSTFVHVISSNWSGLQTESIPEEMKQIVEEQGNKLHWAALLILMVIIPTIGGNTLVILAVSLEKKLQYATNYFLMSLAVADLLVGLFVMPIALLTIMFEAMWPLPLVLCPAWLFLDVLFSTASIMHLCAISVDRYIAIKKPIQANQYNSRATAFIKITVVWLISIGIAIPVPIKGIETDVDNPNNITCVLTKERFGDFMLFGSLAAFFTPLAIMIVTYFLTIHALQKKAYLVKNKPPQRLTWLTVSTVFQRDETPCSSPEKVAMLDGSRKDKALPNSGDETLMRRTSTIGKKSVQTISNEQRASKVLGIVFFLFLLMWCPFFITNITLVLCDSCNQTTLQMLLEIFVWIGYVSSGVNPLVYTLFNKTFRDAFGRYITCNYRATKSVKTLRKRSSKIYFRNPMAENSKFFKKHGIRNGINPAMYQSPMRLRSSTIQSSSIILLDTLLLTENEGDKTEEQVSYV
How it was run: as §1

CaV 3.2 = CaV 3.2 (Homo sapiens, UniProt O95180); assay: Calcium voltage channel 3.2 calcium mobilization assay; type: cell-based
kappa opioid receptor = kappa opioid receptor (Homo sapiens, UniProt P41145); assay: Calcium mobilization assay, kappa opioid receptor; type: cell-based
Sequence of kappa opioid receptor (P41145 whole entry): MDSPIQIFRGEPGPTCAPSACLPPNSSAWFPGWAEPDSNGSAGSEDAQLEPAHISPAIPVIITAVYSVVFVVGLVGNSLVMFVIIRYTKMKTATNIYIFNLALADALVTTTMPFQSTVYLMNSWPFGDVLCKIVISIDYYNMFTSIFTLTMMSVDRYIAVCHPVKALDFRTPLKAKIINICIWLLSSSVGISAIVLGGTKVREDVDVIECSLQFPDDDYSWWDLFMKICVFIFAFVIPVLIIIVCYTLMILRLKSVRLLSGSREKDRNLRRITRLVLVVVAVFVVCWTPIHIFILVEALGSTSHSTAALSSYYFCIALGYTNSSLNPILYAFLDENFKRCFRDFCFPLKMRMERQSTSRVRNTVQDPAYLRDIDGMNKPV

ICSS in rats = assay: Intracranial self-stimulation; type: in vivo, rat; details: i.p.
CaV 3.1 = CaV 3.1 (Homo sapiens, UniProt O43497); assay: Calcium voltage channel 3.1 calcium mobilization assay; type: cell-based
[3] = test system: cocaine self-administration; details: rats; 5–30 mg/kg i.p.; ref Schmoutz et al., 2012; cited from earlier work
TRPV1 = TRPV1 (Homo sapiens, UniProt Q8NER1); assay: Calcium mobilization assay, TRPV1; type: cell-based
Sequence of TRPV1 (Q8NER1 whole entry): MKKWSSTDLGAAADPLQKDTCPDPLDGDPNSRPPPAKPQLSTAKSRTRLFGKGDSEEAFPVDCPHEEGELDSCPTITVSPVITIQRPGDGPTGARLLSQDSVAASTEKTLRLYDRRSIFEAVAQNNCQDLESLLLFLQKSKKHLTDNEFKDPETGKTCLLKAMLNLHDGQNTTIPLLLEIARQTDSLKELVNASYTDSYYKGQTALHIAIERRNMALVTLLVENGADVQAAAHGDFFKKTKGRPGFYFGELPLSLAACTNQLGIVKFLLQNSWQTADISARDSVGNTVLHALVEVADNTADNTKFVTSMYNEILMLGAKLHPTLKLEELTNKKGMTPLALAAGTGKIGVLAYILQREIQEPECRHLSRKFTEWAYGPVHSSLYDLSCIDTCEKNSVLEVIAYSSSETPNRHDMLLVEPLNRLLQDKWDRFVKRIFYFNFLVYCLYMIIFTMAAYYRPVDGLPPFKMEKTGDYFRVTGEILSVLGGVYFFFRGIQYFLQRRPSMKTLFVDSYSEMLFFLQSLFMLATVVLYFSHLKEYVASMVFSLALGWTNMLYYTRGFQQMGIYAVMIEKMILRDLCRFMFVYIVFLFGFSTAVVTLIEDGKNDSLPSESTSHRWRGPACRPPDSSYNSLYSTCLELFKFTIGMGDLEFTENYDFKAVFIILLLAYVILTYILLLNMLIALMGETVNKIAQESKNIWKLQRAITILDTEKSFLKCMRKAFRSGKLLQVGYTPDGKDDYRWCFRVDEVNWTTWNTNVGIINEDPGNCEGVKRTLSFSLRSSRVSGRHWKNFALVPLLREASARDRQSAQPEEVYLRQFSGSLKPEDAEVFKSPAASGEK
How it was run: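 HEK293 cells stably expressing human TRPV1, plated overnight at 30,000 cells/well on PEI-coated plates in DMEM-HG with 10% FBS. Calcium 5 dye in HBSS, 20 mM HEPES, 2.5 mM probenecid, pH 7.4, for 45 min at 37°C. Antagonist mode: 15 min compound pretreatment, then EC50–EC80 capsaicin. Agonist mode: compound added directly. Three-parameter logistic fit.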

[4] = test system: food-maintained responding; details: rats, ref Schmoutz et al., 2012, cited from earlier work

## O=C(NCCN1CCCCC1)N1CCN2C(=O)OC(c3ccccc3)(c3ccccc3)C2C1 (stereo not shown) [RTI-118, 3-oxo-1,1-diphenyl-N-(2-(piperidin-1-yl)ethyl)tetrahydro-1H-oxazolo[3,4-a]pyrazine-7(3H)-carboxamide]
5HT1A
  EC50: > 10 µM
  IC50: > 10 µM
hTAAR1
  EC50: > 10 µM
  IC50: > 10 µM
APJ (Apelin)
  EC50: > 10 µM
  IC50: > 10 µM
Delta opioid receptor
  EC50: > 10 µM
  IC50: > 10 µM
NPS receptors [1]
  Ke value as an antagonist at NPS receptors: 109 ± 23 nM
Mu opioid receptor
  EC50: > 10 µM
  IC50: > 10 µM
CB1
  EC50: > 10 µM
  IC50: > 10 µM
5HT2A
  EC50: > 10 µM
  IC50: > 10 µM
NPS receptors [2]
  Selectivity for NPS receptors relative to the other targets: at least 100 fold
CB2
  EC50: > 10 µM
  IC50: > 10 µM
5HT2B
  EC50: > 10 µM
  IC50: > 10 µM
CaV 3.2
  IC50: > 10 µM
Kappa opioid receptor
  EC50: > 10 µM
  IC50: > 10 µM
ICSS in rats; 10 mg/kg RTI-118
  Effect on ICSS, drug alone: significantly increased ICSS at one frequency (1.9 log Hz)
ICSS in rats; 32 mg/kg RTI-118 + 3.2 mg/kg MDPV
  Effect of pretreatment on MDPV-induced facilitation of ICSS: did not alter MDPV-induced facilitation of ICSS
ICSS in rats; 32 mg/kg RTI-118, first group of rats
  Effect on ICSS, drug alone: significantly decreased ICSS at only one frequency (2.05 log Hz)
ICSS in rats; 32 mg/kg RTI-118, second group of rats (MDPV study)
  Effect on ICSS, drug alone: did not significantly alter ICSS at any frequency
ICSS in rats; low doses of 3.2–10 mg/kg RTI-118
  Effect on ICSS, drug alone: had little effect on ICSS
ICSS in rats; pretreatment + 10 mg/kg cocaine vs vehicle + 10 mg/kg cocaine
  Effect of pretreatment on cocaine-induced facilitation of ICSS: attenuation of cocaine effects was statistically significant only at the highest RTI-118 dose (32 mg/kg)
CaV 3.1
  IC50: > 10 µM
[3]
  Effect on cocaine self-administration: dose-dependent and nearly complete elimination of cocaine self-administration
TRPV1
  EC50: > 10 µM
  IC50: > 10 µM
[4]; 30 mg/kg
  Reduction in rates of food-maintained responding: up to 20%
[4]; doses up to 20 mg/kg IP
  Effect on rates of food-maintained responding: had no effect on rates of food-maintained responding

## CCCC(C(=O)c1ccc2c(c1)OCO2)N1CCCC1.Cl (racemic) [MDPV, (±)-3,4-methylenedioxypyrovalerone HCl, reference compound]
ICSS in rats; 3.2 mg/kg MDPV vs vehicle + vehicle
  Effect on ICSS, drug alone: facilitated ICSS across a broad range of frequencies (1.75–2.05 log Hz)

## COC(=O)[C@H]1[C@@H](OC(=O)c2ccccc2)C[C@@H]2CC[C@H]1N2C [Cocaine, (−)-Cocaine HCl, reference compound]
ICSS in rats; 10 mg/kg cocaine
  Effect on ICSS, drug alone: facilitated ICSS across a broad range of six frequencies (1.75–2.0 log Hz)
